“Also recorded” adds a separate entry of the source.
Columns and labels:
3-OST-4 [1] = target: T1, 3-OST-4 (Homo sapiens, UniProt Q9Y661); assay: Reactivity of 12-mers and HS to 3-OST-4 modification; type: biochemical; settings: 12-mer substrates compared to HS polysaccharide
T1 sequence (Q9Y661 163-456): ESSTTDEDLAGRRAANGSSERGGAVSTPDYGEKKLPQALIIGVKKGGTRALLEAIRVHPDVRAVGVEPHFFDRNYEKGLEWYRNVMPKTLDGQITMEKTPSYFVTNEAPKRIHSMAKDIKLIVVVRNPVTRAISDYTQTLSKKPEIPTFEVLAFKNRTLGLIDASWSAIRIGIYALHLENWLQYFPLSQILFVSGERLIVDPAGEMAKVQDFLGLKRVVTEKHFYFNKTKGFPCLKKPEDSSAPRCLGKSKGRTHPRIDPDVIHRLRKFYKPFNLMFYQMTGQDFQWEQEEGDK
Method in brief: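 Each 12-mer (10 μg) was incubated with 3-OST-4 (5 μL of 0.8 mg mL−1 stock) in 100 μL of 50 mM Tris-HCl, pH 7.5. The reaction contained [35S]PAPS (5 μM, 1.2 × 10^5 cpm) and ran 1 h at 37 °C. Product was recovered on DEAE and 35S counted as cpm. A no-substrate reaction served as background.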

[2] = system: acetaminophen overdosed mice; settings: acetaminophen overdose model; cited from earlier work
factor IIa (FIIa) = factor IIa (FIIa) (Homo sapiens, UniProt P01008); assay: Anti-FIIa activity; type: biochemical
Chain of factor IIa (FIIa) (P01008 33-464): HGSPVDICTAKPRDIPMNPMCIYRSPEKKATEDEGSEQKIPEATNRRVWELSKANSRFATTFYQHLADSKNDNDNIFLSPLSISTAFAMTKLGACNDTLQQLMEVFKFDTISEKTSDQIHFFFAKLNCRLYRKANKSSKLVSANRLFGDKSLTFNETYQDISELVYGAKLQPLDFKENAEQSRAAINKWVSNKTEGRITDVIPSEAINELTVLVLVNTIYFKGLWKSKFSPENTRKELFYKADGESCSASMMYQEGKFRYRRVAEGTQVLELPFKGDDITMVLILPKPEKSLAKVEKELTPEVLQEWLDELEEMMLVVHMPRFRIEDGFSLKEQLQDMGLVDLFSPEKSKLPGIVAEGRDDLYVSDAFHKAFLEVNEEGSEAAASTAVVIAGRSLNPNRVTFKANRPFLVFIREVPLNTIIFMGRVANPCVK

HMGB1 = target: T2, HMGB1 (Mus musculus, UniProt P63158); assay: Binding of biotinylated oligosaccharides to HMGB1; settings: biotinylated oligosaccharide, mouse liver lysate; for fold increase in binding to HMGB-1 compared to negative control NS6S 8-mer: Western band intensity
T2 sequence (P63158 1-215): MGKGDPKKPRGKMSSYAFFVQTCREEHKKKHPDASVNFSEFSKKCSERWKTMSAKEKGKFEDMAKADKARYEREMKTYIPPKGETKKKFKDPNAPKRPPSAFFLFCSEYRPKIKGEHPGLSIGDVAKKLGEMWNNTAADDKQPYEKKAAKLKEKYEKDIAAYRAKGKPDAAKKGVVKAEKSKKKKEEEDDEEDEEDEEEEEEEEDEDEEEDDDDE
Method in brief: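 Biotinylated oligosaccharides (~20 nmol) were mixed with fresh mouse liver lysate containing HMGB1 in 20 mM HEPES, pH 7.2, 100 mM NaCl, 1% BSA. Incubation was overnight at 4 °C. Complexes were captured on streptavidin agarose and washed 5× in 20 mM HEPES/250 mM NaCl, pH 7.2. They were eluted in LDS buffer and blotted with rabbit monoclonal anti-HMGB1 plus HRP secondary. Bands were quantified densitometrically.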

human FXa = human FXa (Homo sapiens, UniProt P01008); assay: Anti-FXa activity; type: biochemical; settings: for fold increase of anti-FXa IC50 compared to HSoligo 9: ratio of IC50 values; for anti-FXa IC50: with antithrombin, 0–5000 ng/mL
Chain of human FXa (P01008 33-464): as the sequence (P01008 33-464) above
Method in brief: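 Human FXa at 50 U/mL in PBS. Test compound dissolved in PBS at 0–5000 ng/mL, preincubated with antithrombin (35 μg/mL) for 2 min at 37 °C. FXa added for 4 min at 37 °C, then diluted S-2765 (1 mg mL−1). A405 read continuously for 5 min. Maximum slope divided by control maximum slope gives % FXa activity.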

tau protein = tau protein (Homo sapiens, UniProt P10636); assay: Binding of biotinylated oligosaccharides to Cy5-labeled tau; settings: biotinylated oligosaccharide
Chain of tau protein (P10636 1-441 isoform P10636-8): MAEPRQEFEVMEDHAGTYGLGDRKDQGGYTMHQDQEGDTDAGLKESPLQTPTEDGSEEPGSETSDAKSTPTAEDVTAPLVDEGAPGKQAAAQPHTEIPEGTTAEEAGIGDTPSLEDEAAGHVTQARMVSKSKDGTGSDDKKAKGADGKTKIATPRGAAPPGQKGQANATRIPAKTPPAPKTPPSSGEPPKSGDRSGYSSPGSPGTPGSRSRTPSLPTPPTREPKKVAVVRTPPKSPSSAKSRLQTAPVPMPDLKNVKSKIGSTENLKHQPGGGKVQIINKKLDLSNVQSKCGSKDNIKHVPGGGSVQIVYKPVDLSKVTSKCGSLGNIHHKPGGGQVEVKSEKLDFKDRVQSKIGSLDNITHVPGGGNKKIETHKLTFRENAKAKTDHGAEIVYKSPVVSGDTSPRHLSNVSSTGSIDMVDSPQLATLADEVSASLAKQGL
Method in brief: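 Biotinylated oligosaccharides (~10 nmol) were incubated overnight at 4 °C with Cy5-labeled tau (5 μg) in 20 mM HEPES, pH 7.2, 100 mM NaCl, 1% BSA. Complexes were captured on streptavidin agarose and washed 3× in HEPES/250 mM NaCl, then 2× in PBS. Tau was released with heparin lyases II (14 μg) and III (20 μg) over 4 h at RT. Released tau was resolved on 4–12% Bis-Tris gels, read by fluorescence scanning and quantified.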

[3] = system: acetaminophen overdosed mice; assay: Hepatoprotection in acetaminophen overdosed mice; type: in vivo, mouse
3-OST-4 [4] = target: T1, 3-OST-4; assay: 3-OST-4 modification of oligosaccharide substrates, anion exchange HPLC analysis; type: biochemical; settings: for sulfation by 3-OST-4 (in words): HPLC analysis of substrate with or without 3-OST-4 modification
Method in brief: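 Recombinant human 3-OST-4 (E163–K456) was expressed in Sf9 insect cells and purified on heparin then Ni-Sepharose. Oligosaccharide substrates were incubated overnight at 37 °C with PAPS and 3-OST-4 (0.8 mg mL−1 stock) in 50 mM Tris, pH 7.2, with 2 mM CaCl2. For the 8-mer substrate C, 2 mM MnCl2 was also present. Conversion was followed by anion exchange HPLC.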

| Substance | reactivity toward 3-OST-4 modification (in words) (3-OST-4 [1]) | anti-IIa IC50 (factor IIa (FIIa)) | anti-FXa IC50 (human FXa) | other results |
| --- | --- | --- | --- | --- |
| GlcNAc-(GlcA-GlcNAc)5-GlcA-pNP [12-mer NAc] | not substrates | – | – | – |
| GlcNS6S-(GlcA-GlcNS6S)5-GlcA-pNP [12-mer NS6S] | not substrates | – | – | – |
| GlcNS6S-GlcA-(GlcNS6S-IdoA2S)4-GlcNS6S-GlcA-pNP [12-mer NS2S6S] | not substrates | – | – | – |
| GlcNS6S-GlcA-GlcNS3S6S-IdoA2S-GlcNS6S-IdoA2S-GlcNS6S-IdoA2S-GlcNS6S-IdoA2S-GlcNS6S-IdoA2S-GlcNS6S-IdoA2S-GlcNS6S-IdoA2S-GlcNS6S-GlcA-Biotin [18-mer AXa] | – | – | – | hepatoprotection effect [2]: does not display the hepatoprotection effect |
| GlcNS6S-GlcA-GlcNS6S-GlcA2S-GlcNS3S6S-GlcA2S-GlcNS3S6S-GlcA2S-pNP [HSoligo 7] | – | lacks anti-FIIa activity; also recorded: no inhibition | 79.5 ng/mL | extent of binding to HMGB1 relative to positive control 18-mer AXa (in words) (HMGB1): comparable to that of 18-mer AXa; fold increase in binding to HMGB-1 compared to negative control NS6S 8-mer (HMGB1): 15 fold; fold increase of anti-FXa IC50 compared to HSoligo 9 (human FXa): 3.5 fold; binding to tau, fold higher than 8-mer NS6S (tau protein): 2 fold; binding to tau, fold higher than HSoligo 4 (tau protein): 4 fold; level of binding to tau relative to 18-mer AXa (in words) (tau protein): comparable to 18-mer AXa; hepatoprotection: plasma level of alanine aminotransferase (ALT) [3]: did not find a decrease |
| GlcNS6S-GlcA-GlcNS6S-GlcA2S-GlcNS3S6S-GlcA2S-pNP [HSoligo 5] | – | no inhibition | 154.4 ng/mL | – |
| GlcNS6S-GlcA-GlcNS6S-GlcA2S-GlcNS3S6S-GlcA-pNP [HSoligo 4] | – | no inhibition | 311.4 ng/mL | fold increase in binding to HMGB-1 compared to negative control NS6S 8-mer (HMGB1): 6 fold; fold increase of anti-FXa IC50 compared to HSoligo 9 (human FXa): 6.9 fold |
| GlcNS6S-GlcA-GlcNS6S-GlcA2S-GlcNS3S6S-IdoA2S-GlcNS-GlcA-pNP [HSoligo 9] | – | no inhibition | 22.5 ng/mL | – |
| GlcNS-(GlcA-GlcNS)5-GlcA-pNP [12-mer NS] | Lower reactivity | – | – | – |
| GlcNS-GlcA-(GlcNS-IdoA2S)4-GlcNSGlcA-pNP [12-mer NS2S] | preferably sulfates | – | – | – |
| GlcNS-GlcA-GlcNS-GlcA2S-GlcNS3S-IdoA2S-GlcNS-GlcA-pNP [HSoligo 8] | – | no inhibition | no inhibition | – |
| GlcNS-GlcA-GlcNS-GlcA2S-GlcNS-GlcA2S-pNP [6-mer substrate E] | – | – | – | sulfation by 3-OST-4 (in words) (3-OST-4 [4]): highly reactive |
| GlcNS-GlcA-GlcNS-GlcA2S-GlcNS-GlcA-pNP [6-mer substrate D] | – | – | – | sulfation by 3-OST-4 (in words) (3-OST-4 [4]): nearly quantitatively converted |
| GlcNS-GlcA-GlcNS-GlcA-GlcNS-IdoA2S-GlcNS-GlcA-pNP [8-mer substrate B] | – | – | – | sulfation by 3-OST-4 (in words) (3-OST-4 [4]): failed to sulfate |
| GlcNS-GlcA-GlcNS-IdoA2S-GlcNS-IdoA2S-GlcNS-GlcA-pNP [8-mer substrate C] | – | – | – | substrate converted to 3-O-sulfated product after 3-OST-4 modification (3-OST-4 [4]; HPLC, conversion to HSoligo 1): about 71% |

Reference: paper PMC8526403 (ACS chemical biology, 2021)
